Results published in ChEMBL document CHEMBL1124137, “Synthesis and testing of quinone-based bis(2,2-dimethyl-1-aziridinyl)phosphinyl carbamates as radiation-potentiating antitumor agents” (1988).

Tests used:
Assay type in all cases: functional
Mus musculus [1] = assay: Average weight change on day 5 in mice infected by P-388 leukemia when treated with a dose of 128 mg/Kg of compound
How it was run: (§1)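 P-388 leukemia kept as ascites in DBA/2 mice; 10⁶ cells implanted into female CDF₁ mice (16–20 g), six mice per dose, 10 untreated leukemia controls. Compound dissolved in water with Tween 80 and given as a single ip injection on day 1 after implant, within 15 min of dissolving. Body weight change averaged on day 5.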

Mus musculus [2] = assay: Average weight change on day 5 in mice infected by P-388 leukemia when treated with a dose of 16 mg/Kg of compound; how it was run: as §1
Mus musculus [3] = assay: Average weight change on day 5 in mice infected by P-388 leukemia when treated with a dose of 256 mg/Kg of compound; how it was run: as §1
Mus musculus [4] = assay: Average weight change on day 5 in mice infected by P-388 leukemia when treated with a dose of 32 mg/Kg of compound; how it was run: as §1
Mus musculus [5] = assay: Average weight change on day 5 in mice infected by P-388 leukemia when treated with a dose of 64 mg/Kg of compound; how it was run: as §1
Mus musculus [6] = assay: Average weight change on day 5 in mice infected by P-388 leukemia when treated with a dose of 8 mg/Kg of compound; how it was run: as §1
Mus musculus [7] = assay: Median survival time (MST) of treated mice infected by P-388 leukemia, as percent of the MST of untreated controls when treated with a dose of 32 mg/Kg of compound
How it was run: (§2)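 P-388 leukemia kept as ascites in DBA/2 mice. CDF1 female mice (16–20 g) received 10⁶ cells; six mice per dose and 10 untreated leukemia controls. Drug in water with Tween 80, given within 15 min of dissolution as a single ip injection on day 1 after implant. Mice observed until death; %T/C is treated over control median survival time. Average weight change taken on day 5.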

Mus musculus [8] = assay: Median survival time (MST) of treated mice infected by P-388 leukemia, as percent of the MST of untreated controls when treated with a dose of 64 mg/Kg of compound; how it was run: as §2
Mus musculus [9] = assay: Median survival time (MST) of treated mice infected by P-388 leukemia, as percent of the MST of untreated controls when treated with a dose of 8 mg/Kg of compound; how it was run: as §2
Mus musculus [10] = assay: Median survival time (MST) of treated mice infected by P-388 leukemia, as percent of the MST of untreated controls when treated with a dose of 128 mg/Kg of compound; how it was run: as §2
Mus musculus [11] = assay: Median survival time (MST) of treated mice infected by P-388 leukemia, as percent of the MST of untreated controls when treated with a dose of 16 mg/Kg of compound; how it was run: as §2
Mus musculus [12] = assay: Median survival time (MST) of treated mice infected by P-388 leukemia, as percent of the MST of untreated controls when treated with a dose of 256 mg/Kg of compound; how it was run: as §2
Mus musculus [13] = assay: Average weight change on day 5 in mice infected by P-388 leukemia when treated with a dose of 100 mg/Kg of compound; how it was run: as §2
Mus musculus [14] = assay: Average weight change on day 5 in mice infected by P-388 leukemia when treated with a dose of 200 mg/Kg of compound; how it was run: as §2
Mus musculus [15] = assay: Average weight change on day 5 in mice infected by P-388 leukemia when treated with a dose of 400 mg/Kg of compound; how it was run: as §2
Mus musculus [16] = assay: Average weight change on day 5 in mice infected by P-388 leukemia when treated with a dose of 50 mg/Kg of compound; how it was run: as §2
Mus musculus [17] = assay: Median survival time (MST) of treated mice infected by P-388 leukemia, as percent of the MST of untreated controls when treated with a dose of 100 mg/Kg of compound; how it was run: as §2
Mus musculus [18] = assay: Median survival time (MST) of treated mice infected by P-388 leukemia, as percent of the MST of untreated controls when treated with a dose of 400 mg/Kg of compound; how it was run: as §2
Mus musculus [19] = assay: Median survival time (MST) of treated mice infected by P-388 leukemia, as percent of the MST of untreated controls when treated with a dose of 50 mg/Kg of compound; how it was run: as §2
Mus musculus [20] = assay: Median survival time (MST) of treated mice infected by P-388 leukemia, as percent of the MST of untreated controls when treated with a dose of 200 mg/Kg of compound; how it was run: as §2

Row | Compound | AWC (Mus musculus [1]) [g] | AWC (Mus musculus [2]) [g] | AWC (Mus musculus [3]) [g] | AWC (Mus musculus [4]) [g] | AWC (Mus musculus [5]) [g] | AWC (Mus musculus [6]) [g] | T/C (Mus musculus [7]) [%] | T/C (Mus musculus [8]) [%] | T/C (Mus musculus [9]) [%] | T/C (Mus musculus [10]) [%] | T/C (Mus musculus [11]) [%] | T/C (Mus musculus [12]) [%] | AWC (Mus musculus [13]) [g] | AWC (Mus musculus [14]) [g] | AWC (Mus musculus [15]) [g] | AWC (Mus musculus [16]) [g] | T/C (Mus musculus [17]) [%] | T/C (Mus musculus [18]) [%] | T/C (Mus musculus [19]) [%] | T/C (Mus musculus [20]) [%]
1 | CC1(C)CN1P(=O)(NC(=O)OCC/N=C1C(O)=C(Cl)/C(=N\CCOC(=O)NP(=O)(N2CC2(C)C)N2CC2(C)C)C(O)=C/1Cl)N1CC1(C)C (stereo not given) | -0.9 | -1.1 | -2.1 | -0.6 | -1.2 | -0.4 | 129 | 124 | 118 | 135 | 124 | 165 |  |  |  |  |  |  |  | 
2 | CCOC(=O)NP(=O)(N1CC1(C)C)N1CC1(C)C (stereo not given) [METUREDEPA] |  |  |  |  |  |  |  |  |  |  |  |  | -0.4 | -0.2 | -1.3 | -0.7 | 181 | 244 | 163 | 231
